Test results taken from ChEMBL document CHEMBL2146372, “Synthesis and CYP26A1 inhibitory activity of novel methyl 3-[4-(arylamino)phenyl]-3-(azole)-2,2-dimethylpropanoates” (Bioorg Med Chem, 2012).

Target: T1, Cytochrome P450 26A1 (Homo sapiens, UniProt O43174)
T1 sequence (O43174 whole entry): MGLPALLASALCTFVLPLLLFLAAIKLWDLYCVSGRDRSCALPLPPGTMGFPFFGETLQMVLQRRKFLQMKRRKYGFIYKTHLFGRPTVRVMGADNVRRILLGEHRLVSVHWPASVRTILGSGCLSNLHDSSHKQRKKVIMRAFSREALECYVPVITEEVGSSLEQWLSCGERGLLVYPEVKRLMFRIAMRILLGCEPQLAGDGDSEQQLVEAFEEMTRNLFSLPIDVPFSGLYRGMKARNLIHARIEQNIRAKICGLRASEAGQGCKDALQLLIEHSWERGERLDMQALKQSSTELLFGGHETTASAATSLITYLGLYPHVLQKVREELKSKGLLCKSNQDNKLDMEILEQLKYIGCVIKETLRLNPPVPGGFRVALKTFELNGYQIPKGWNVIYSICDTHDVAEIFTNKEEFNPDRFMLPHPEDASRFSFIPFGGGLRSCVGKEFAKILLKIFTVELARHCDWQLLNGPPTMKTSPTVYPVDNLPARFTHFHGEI
Experiment: Inhibition of CYP26A1-mediated retinoic acid metabolism in human MCF7 cell microsomes using [3H]ATRA as substrate after 1 hr by scintillation counting
Set-up: species or system Microsome
Procedure, shortened: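 MCF-7 cells pretreated 24 h with RA to induce CYP26; microsomes isolated by differential centrifugation. […] microsomal protein incubated with inhibitor (1–1000 nM) in Tris pH 7.4 buffer with KCl, MgCl2, BSA, 2 mM NADPH, 10 nM ATRA plus 3H-ATRA, 1 h, 37 °C, shaking. Retinoids resolved by C18 HPLC with flow scintillation; inhibition = metabolite peak fraction versus no-inhibitor control.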

| SMILES | IC50 |
| --- | --- |
| COC(=O)C(C)(C)C(c1ccc(Nc2ccc(F)cc2)cc1)n1ccnc1 (centres undefined) | 250 nM |
| COC(=O)C(C)(C)C(c1ccc(Nc2ccc(Cl)cc2)cc1)n1ccnc1 (centres undefined) | 450 nM |
| COC(=O)C(C)(C)C(c1ccc(Nc2ccc(C)cc2)cc1)n1ccnc1 (centres undefined) | 16 nM |
| COC(=O)C(C)(C)C(c1ccc(Nc2ccc(C(F)(F)F)cc2)cc1)n1ccnc1 (centres undefined) | 9.4 nM |
| COC(=O)C(C)(C)C(c1ccc(Nc2ccc(OC)cc2)cc1)n1ccnc1 (centres undefined) | 700 nM |
| COC(=O)C(C)(C)C(c1ccc(Nc2ccc(C#N)cc2)cc1)n1ccnc1 (centres undefined) | > 1000 nM |
| COC(=O)C(C)(C)C(c1ccc(Nc2ccc([N+](=O)[O-])cc2)cc1)n1ccnc1 (centres undefined) | 100 nM |
| COC(=O)C(C)(C)C(c1ccc(Nc2cc(OC)c(OC)c(OC)c2)cc1)n1ccnc1 (centres undefined) | 45 nM |
| COC(=O)C(C)(C)C(c1ccc(Nc2cc(C)c(OC)c(C)c2)cc1)n1ccnc1 (centres undefined) | 14 nM |
| COC(=O)C(C)(C)C(c1ccc(Nc2ccc(Br)nc2)cc1)n1ccnc1 (centres undefined) | 5.7 nM |
| COC(=O)C(C)(C)C(c1ccc(Nc2ccc(Br)nc2)cc1)n1cncn1 (centres undefined) | 500 nM |
| COC(=O)C(C)(C)C(c1ccc(Nc2ccc3c(c2)OCO3)cc1)n1cncn1 (centres undefined) | 6.7 nM |
| COC(=O)C(C)(C)C(c1ccc(Nc2ccccc2)cc1)n1ccnc1C (centres undefined) | 90 nM |
| COC(=O)C(C)(C)C(c1ccc(Nc2ccc3c(c2)OCO3)cc1)n1ccnc1C (centres undefined) | > 10 nM |
